Measured values taken from ChEMBL document CHEMBL2169746, “Design, synthesis, and antitumor evaluation of 2,4,6-triaryl pyridines containing chlorophenyl and phenolic moiety” (Eur J Med Chem, 2012).
pIC50: −log10 of the molar value.

Assays:
[1] = molecular target: DNA topoisomerase 2-alpha (Homo sapiens) (UniProt P11388); experiment: Inhibition of human DNA topoisomerase-2alpha-mediated relaxation of supercoiled pBR322 at 100 uM after 30 mins using ethidium bromide staining by agarose gel electrophoresis
Chain of DNA topoisomerase 2-alpha (Homo sapiens) (P11388 whole entry): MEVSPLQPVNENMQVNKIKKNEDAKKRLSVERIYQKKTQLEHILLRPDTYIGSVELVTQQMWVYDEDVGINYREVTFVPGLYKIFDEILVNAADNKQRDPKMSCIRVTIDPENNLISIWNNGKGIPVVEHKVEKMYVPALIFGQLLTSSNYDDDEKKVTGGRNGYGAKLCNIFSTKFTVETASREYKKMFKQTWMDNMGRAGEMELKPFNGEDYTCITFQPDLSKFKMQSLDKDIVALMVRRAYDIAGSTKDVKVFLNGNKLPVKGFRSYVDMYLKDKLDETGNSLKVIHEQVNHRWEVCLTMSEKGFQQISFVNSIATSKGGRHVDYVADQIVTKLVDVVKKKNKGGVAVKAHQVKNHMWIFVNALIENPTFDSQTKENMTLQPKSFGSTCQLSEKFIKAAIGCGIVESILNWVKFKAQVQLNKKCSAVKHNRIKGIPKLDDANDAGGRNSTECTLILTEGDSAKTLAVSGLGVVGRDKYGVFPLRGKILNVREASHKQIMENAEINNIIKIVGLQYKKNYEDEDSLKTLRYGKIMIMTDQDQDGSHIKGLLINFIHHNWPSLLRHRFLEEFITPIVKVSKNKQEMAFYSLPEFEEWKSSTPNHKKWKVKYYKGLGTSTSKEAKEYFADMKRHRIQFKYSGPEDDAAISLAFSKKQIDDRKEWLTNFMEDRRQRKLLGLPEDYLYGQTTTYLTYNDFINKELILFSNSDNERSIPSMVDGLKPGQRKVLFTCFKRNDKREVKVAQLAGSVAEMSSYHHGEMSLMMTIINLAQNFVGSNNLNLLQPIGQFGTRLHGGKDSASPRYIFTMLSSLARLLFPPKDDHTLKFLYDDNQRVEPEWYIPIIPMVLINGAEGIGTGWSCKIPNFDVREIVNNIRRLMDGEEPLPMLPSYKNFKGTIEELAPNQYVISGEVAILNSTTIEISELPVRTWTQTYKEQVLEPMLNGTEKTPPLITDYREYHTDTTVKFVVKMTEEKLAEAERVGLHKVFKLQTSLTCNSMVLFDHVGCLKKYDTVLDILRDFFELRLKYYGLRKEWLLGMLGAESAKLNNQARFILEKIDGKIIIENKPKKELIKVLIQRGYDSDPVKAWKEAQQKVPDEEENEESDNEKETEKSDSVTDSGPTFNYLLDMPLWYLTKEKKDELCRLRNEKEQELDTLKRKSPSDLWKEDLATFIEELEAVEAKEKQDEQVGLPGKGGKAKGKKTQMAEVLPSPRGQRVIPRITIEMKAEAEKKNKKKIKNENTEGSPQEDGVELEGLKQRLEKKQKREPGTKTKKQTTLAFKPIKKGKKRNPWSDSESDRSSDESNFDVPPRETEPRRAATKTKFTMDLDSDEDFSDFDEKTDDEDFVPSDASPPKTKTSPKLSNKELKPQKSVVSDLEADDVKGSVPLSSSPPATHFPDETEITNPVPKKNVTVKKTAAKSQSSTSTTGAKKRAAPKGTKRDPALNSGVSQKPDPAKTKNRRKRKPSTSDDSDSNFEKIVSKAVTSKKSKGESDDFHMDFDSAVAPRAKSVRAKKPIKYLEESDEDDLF
Summary of the method: (§1)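 200 ng supercoiled pBR322 with 1 unit human topo IIα, with or without compound. Buffer was 10 mM Tris-HCl pH 7.9, 50 mM NaCl, 5 mM MgCl₂, 1 mM EDTA, 1 mM ATP and bovine serum albumin. Incubated 30 min at 30 °C, stopped with EDTA. Products run on 1% agarose gel, 25 V, 4 h, TAE buffer. Compound stocks 20 mM in DMSO.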

[2] = molecular target: T1, DNA topoisomerase 1 (Homo sapiens) (UniProt P11387); experiment: Inhibition of recombinant human DNA topoisomerase-1-mediated relaxation of supercoiled pBR322 at 20 uM after 30 mins using ethidium bromide staining by agarose gel electrophoresis
T1 sequence (whole entry): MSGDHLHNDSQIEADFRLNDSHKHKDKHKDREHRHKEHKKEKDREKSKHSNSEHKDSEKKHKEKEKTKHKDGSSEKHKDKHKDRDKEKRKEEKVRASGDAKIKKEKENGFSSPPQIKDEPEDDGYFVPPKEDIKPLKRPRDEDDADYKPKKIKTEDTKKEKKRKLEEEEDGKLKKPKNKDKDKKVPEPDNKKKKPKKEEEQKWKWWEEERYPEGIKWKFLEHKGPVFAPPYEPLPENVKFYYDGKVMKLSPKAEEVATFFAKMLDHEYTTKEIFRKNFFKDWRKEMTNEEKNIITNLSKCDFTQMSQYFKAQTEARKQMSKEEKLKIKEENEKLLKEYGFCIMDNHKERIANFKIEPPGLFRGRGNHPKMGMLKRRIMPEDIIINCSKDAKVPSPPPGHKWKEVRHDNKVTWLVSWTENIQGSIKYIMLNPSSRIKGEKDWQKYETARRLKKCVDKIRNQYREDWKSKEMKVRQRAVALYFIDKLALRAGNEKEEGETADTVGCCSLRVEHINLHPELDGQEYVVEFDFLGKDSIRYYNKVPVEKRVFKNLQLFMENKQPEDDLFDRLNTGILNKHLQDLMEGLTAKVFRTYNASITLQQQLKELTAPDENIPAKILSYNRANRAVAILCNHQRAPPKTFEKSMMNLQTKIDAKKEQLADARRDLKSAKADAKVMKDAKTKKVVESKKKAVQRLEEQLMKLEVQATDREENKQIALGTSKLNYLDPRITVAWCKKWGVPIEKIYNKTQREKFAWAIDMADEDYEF
Summary of the method: (§2)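 Compounds from 20 mM DMSO stocks. 100 ng pBR322 plasmid DNA with 1 unit recombinant human topo I, with or without compound, 37 °C for 30 min. Relaxation buffer was 10 mM Tris-HCl pH 7.9, 150 mM NaCl, 0.1% BSA, 1 mM spermidine. Relaxation of supercoiled DNA assessed by gel imaging.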

T47D = experiment: Cytotoxicity against human T47D cells after 2 days by cell counting kit-8 analysis; type: functional, cell-based; details: 48 h
Summary of the method: (§3)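 Cells grown per supplier's instructions, seeded at 2-4 × 10⁴ cells/well and incubated overnight in medium with 10% FBS at 37 °C, 5% CO₂. On day 2, after 4 h FBS starvation, medium was replaced with medium containing graded compound concentrations. Absorbance read at 450 nm. IC50 from a four-parameter logistic fit. Three independent experiments in triplicate, mean ± S.D.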

HEK293 = experiment: Cytotoxicity against human HEK293 cells after 2 days by cell counting kit-8 analysis; type: cell-based; details: HEK293, 48 h; summary of the method: as §3
HCT-15 = experiment: Cytotoxicity against human HCT15 cells after 2 days by cell counting kit-8 analysis; type: functional, cell-based; details: HCT-15, 48 h; summary of the method: as §3
[3] = molecular target: T1, DNA topoisomerase 1 (Homo sapiens); experiment: Inhibition of recombinant human DNA topoisomerase-1-mediated relaxation of supercoiled pBR322 at 100 uM after 30 mins using ethidium bromide staining by agarose gel electrophoresis; summary of the method: as §2
DU-145 = experiment: Cytotoxicity against human DU145 cells after 2 days by cell counting kit-8 analysis; type: functional, cell-based; details: DU-145, 48 h; summary of the method: as §3
[4] = molecular target: DNA topoisomerase 2-alpha (Homo sapiens) (UniProt P11388); experiment: Inhibition of human DNA topoisomerase-2alpha-mediated relaxation of supercoiled pBR322 at 20 uM after 30 mins using ethidium bromide staining by agarose gel electrophoresis; summary of the method: as §1

Row | Structure (SMILES) | inhibition [1] | inhibition [2] | inhibition [3] | inhibition [4] | pIC50 (T47D) | pIC50 (HEK293) | pIC50 (HCT-15) | pIC50 (DU-145)
1 | Oc1ccc(-c2cc(-c3cccnc3)nc(-c3cccc(Cl)c3)c2)cc1 | 46.9% | 0% | 55.2% | 0% | 4.59 | 4.59 | 4.67 | 4.64
2 | Oc1ccc(-c2cc(-c3ccc(Cl)cc3)nc(-c3cccs3)c2)cc1 | 77.2% | 0% | 38.8% | 22% | 5.19 | 5.34 | 5.19 | 5.12
3 | Oc1ccc(-c2cc(-c3cccc(Cl)c3)nc(-c3cccs3)c2)cc1 | 72.4% | 0% | 52.4% | 0% | 5.27 | 5.57 | 5.30 | 5.24
4 | Oc1ccc(-c2cc(-c3ccc(Cl)cc3)nc(-c3ccccn3)c2)cc1 | 66.7% |  | 12.7% | 13.1% | 4.59 | 4.57 | 4.67 | 4.65

Continued, in another order:

Row | inhibition [1] | inhibition [2] | inhibition [3] | inhibition [4] | Structure (SMILES) | pIC50 (T47D) | pIC50 (HEK293) | pIC50 (HCT-15) | pIC50 (DU-145)
5 | 67.5% | 0% | 59.4% | 0% | Oc1ccc(-c2cc(-c3cccc(Cl)c3)nc(-c3ccccn3)c2)cc1 | 4.55 | 4.59 | 4.55 | 4.45
6 | 83.6% | 30.7% | 47.7% | 67.1% | Oc1ccc(-c2cc(-c3ccc(Cl)cc3)nc(-c3ccsc3)c2)cc1 | 5.26 | 5.31 | 5.20 | 5.16
7 | 80.9% | 55.2% | 68% | 44.6% | Oc1ccc(-c2cc(-c3ccccc3)nc(-c3ccc(Cl)cc3)c2)cc1 | 5.37 | 5.32 | 5.16 | 5.14
8 | 59.4% | 0% | 30% | 13.1% | Oc1cccc(-c2cc(-c3ccc(Cl)cc3)nc(-c3ccccn3)c2)c1 | 4.86 | 4.85 | 4.87 | 5.09
9 | 83% |  | 3.2% | 23% | Oc1cccc(-c2cc(-c3ccccc3)nc(-c3ccccc3Cl)c2)c1 | 5.53 | 5.75 | 5.53 | 5.83
